Screens deposited in PubChem by several laboratories.
Most compounds without a hit are left out; they make up all but 1.6% or so of the library.
SR-BI DiI-HDL act: activators of SR-BI mediated DiI-HDL uptake, primary screen, ldlA[mSR-BI] CHO cells, DiI fluorescence; 3 h; 100 = double the neutral-control signal; AID 504775, 2011; activation, % at 12.5 µM; hit rate 0.096% among 320,000;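 active means mean replicate activation of at least 60% and every replicate at or above 60%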;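 further: 0% = median plate neutral-control signal and 100% = twice that signal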
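Test system: SR-BI-overexpressing, LDLR-lacking CHO cells; Also added: labelled HDL, 10 µg/mL; Measured by: bottom-read cell fluorescence after medium removal, ex 550/em 595 nm; Timing: 3 h uptake period with compound, 37 °C; Buffer or medium: F12, 0.5% BSA, 25 mM HEPES; Doses: single compound concentration, delivered by pin transfer.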
Lipid droplet: inhibitors of hepatocyte lipid droplet formation, primary screen, imaging, high-throughput imaging, BODIPY stain; AML12 mouse hepatocytes, oleate lipid droplets; inhibition, % at 6.5 µM; hit rate 0.4% among 240,000; AID 1656, 2009;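 active means lipid droplet intensity inhibited by at least 50%, with more than 500 cells counted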
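Material – AML12 mouse liver cells · Also added – oleate loading, 100 µM · Compound dosing – 6.5 µM single-point dosing · Times – overnight treatment with compound plus oleate · Measured by – fluorescence imaging, 20x objective, two fields per well · Read-out – percent inhibition of filter-corrected integrated lipid droplet intensity per well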
SR-BI DiI inh: inhibitors of SR-BI mediated HDL lipid uptake, primary screen, ldlA[mSR-BI] cells, fluorescence, single point; Scavenger receptor class B member 1 (Mus musculus), Q61009; ldlA[mSR-BI] CHO cells, DiI-HDL uptake fluorescence, 3 h; inhibition, % at 12.5 µM; hit rate 0.96% among 320,000;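 active means mean replicate inhibition of at least 70% and a set share of replicates each scoring 70 or more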;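 further: 0% = median of neutral control wells and 100% = median of positive control wells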
Target sequence (Q61009 whole entry, looked up): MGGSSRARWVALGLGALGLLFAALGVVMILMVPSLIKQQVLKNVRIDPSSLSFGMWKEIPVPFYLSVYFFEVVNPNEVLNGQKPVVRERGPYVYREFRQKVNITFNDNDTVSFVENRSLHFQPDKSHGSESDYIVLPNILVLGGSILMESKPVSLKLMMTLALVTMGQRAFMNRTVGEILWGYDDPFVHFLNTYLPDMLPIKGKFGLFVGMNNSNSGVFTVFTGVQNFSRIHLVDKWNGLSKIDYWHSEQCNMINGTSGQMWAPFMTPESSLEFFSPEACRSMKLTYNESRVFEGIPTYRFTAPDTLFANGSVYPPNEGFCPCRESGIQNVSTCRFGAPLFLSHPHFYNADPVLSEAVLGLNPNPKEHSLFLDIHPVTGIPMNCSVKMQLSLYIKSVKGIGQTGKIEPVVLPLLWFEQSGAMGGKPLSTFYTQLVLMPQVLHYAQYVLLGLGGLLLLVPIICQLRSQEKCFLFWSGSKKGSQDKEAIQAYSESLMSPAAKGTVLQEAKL
TLR4 MyD88 comp: inhibitors of TLR4-MyD88 association in cells, primary screen, cell-based, HeLa CL3-4, BLA complementation, FRET ratio; Toll-like receptor 4 (Homo sapiens) + Myeloid differentiation primary response protein …; HeLa CL3-4 TLR4/MyD88 BLA complementation; inhibition, % at 8.4 µM; hit rate 0.18% among 200,000; AID 861, 2007; in the data active means inhibition above about 25%;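 further: 0% = vehicle and 100% = reference inhibitor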
NOD2-RIPK2 inh: NOD2-RIPK2 binding disruptors in cells, primary screen, fluorescence, CHO cells, BLA complementation | Receptor-interacting serine/threonine-protein kinase 2 (Homo sapiens), O43353 | CCF4 ratio | inhibition, % at 4.98 µM | hit rate 0.38% among 360,000 | AID 624267, 2012; in the data active means inhibition above about 21%;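 further: 0% = vehicle only and 100% = reference blocker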
TLR9-MyD88 inh: inhibitors of TLR9-MyD88 association in cells, primary screen, cell-based, CHO, BLA complementation, fluorescence. inhibition, % at 4.98 µM. hit rate 0.21% among 340,000. CCF4 FRET ratio. Toll-like receptor 9 (Homo sapiens) + Myeloid differentiation primary response protein …;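 active means inhibition above the mean over all tested compounds plus 3 SD, cut at about 21% in these data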;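 further: 0% = DMSO only wells and 100% = clavulanate BLA inhibitor control wells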
TLR9-MyD88 cf: TLR9-MyD88 association inhibitors, retest, confirmation, cell-based, CHO, BLA complementation, fluorescence, triplicate; shares compounds with TLR9-MyD88 inh; CCF4 FRET ratio; inhibition, % at 4.98 µM; hit rate 51% among 680; AID 540250, 2011;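 active means mean inhibition across three repeats above about 21% taken from the earlier screen, limit read from the data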;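 further: blue over green emission ratio reports constitutive TLR9 MyD88 association via BLA complementation; 0% = DMSO vehicle wells and 100% = clavulanate BLA inhibitor wells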
BLA counter-1: beta-lactamase reporter inhibitors in CHO cells, artefact control for TLR9-MyD88 binding inhibitor project, cell-based, fluorescence; shares compounds with TLR9-MyD88 inh; hit rate 7% among 680; inhibition, % at 4.98 µM; CHO-BLA cells, CCF4 FRET ratio, BLA reporter;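 active means mean inhibition above a 50% cutoff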;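 further: counterscreen of TLR9-MyD88 hits on CMV-driven BLA in CHO-K1 cells; 0% = DMSO alone and 100% = clavulanate blocking BLA; higher means less blue over green ratio so more BLA blockade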
TLR9 CHO cytotox: CHO cell viability loss – luminescence, single concentration, cytotoxicity control for TLR9-MyD88 binding inhibitor project; inhibition, % at 4.98 µM; hit rate 39% among 680; AID 588336, 2011; TLR9-MyD88 CHO cells cytotoxicity; shares compounds with TLR9-MyD88 inh; in the data active means inhibition above about 11%
NOD2 RIPK2 conf: NOD2-RIPK2 binding disruptors, retest, confirmation, fluorescence, CHO cells, BLA complementation, triplicate; inhibition, % at 4.98 µM; shares compounds with NOD2-RIPK2 inh; AID 624370, 2012; CCF4 FRET; hit rate 70% among 1,200;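 active means mean inhibition across replicates above a set limit taken from the earlier primary screen, cut at about 21% in these data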;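 further: 0% = DMSO-only wells and the high end = clavulanate BLA-blocked wells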
BLA counter-2: NOD2-RIPK2 counterscreen BLA reporter activity | shares compounds with NOD2-RIPK2 inh | CHO BLA reporter, CCF4 FRET ratio | inhibition, % at 4.98 µM | hit rate 57% among 1,200 | AID 624371;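 active means mean inhibition above the low-control mean inhibition plus three low-control SD, cut at about 11% in these data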;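 further: 0% = DMSO only wells and 100% = clavulanate high control wells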
An asterisk follows results filed as active; ? = inconclusive; . = no result given.

SMILES	SR-BI DiI-HDL act	Lipid droplet	SR-BI DiI inh	TLR4 MyD88 comp	NOD2-RIPK2 inh	TLR9-MyD88 inh	TLR9-MyD88 cf	BLA counter-1	TLR9 CHO cytotox	NOD2 RIPK2 conf	BLA counter-2
Cc1ccc(C(=O)NC2CCCC2)cc1S(=O)(=O)N1CCCCC1	.	11	-8	.	-5	-2	.	.	.	.	.
COC(=O)C1=C(C)NC(=O)C1(NS(=O)(=O)c1ccc(NC(C)=O)cc1)C(F)(F)F (stereo unspecified)	3	4	-3	5	-6	10	.	.	.	.	.
COc1cc(/C=N/NC(=O)C(=O)/C=C2\NC3(CCCC3)Cc3ccccc32)ccc1O	-70	-2	?	-10	-9	-1	.	.	.	.	.
COc1ccc(-c2sc3ccccc3c2-c2ccc(OCCN3CCCCC3)cc2)cc1	-14	.	14	.	-8	-2	.	.	.	.	.
Cc1c(C(=O)OCC(=O)N2CCN(c3ccccc3)CC2)oc2ccccc12	-3	.	3	.	10	6	.	.	.	.	.
CCN(CC(=O)Nc1ccc2c(c1)OCCO2)CC(=O)Nc1ccc(C)c(S(=O)(=O)N(C)C)c1	-20	.	20	.	-7	-6	.	.	.	.	.
CCN(CC)c1ccc(C(=C2C=CC(=[N+](CC)CC)C=C2)c2ccccc2)cc1	-54	.	54	.	41*	53*	83*	18	101*	32*	22*
Cc1cccc(NC(=O)c2sc3nc(-c4ccccc4)cn3c2C)n1	-12	21	12	0	-5	-7	.	.	.	.	.
O=[N+]([O-])c1ccc(N2N=C(c3ccccc3)CC2c2ccccc2O)cc1 (stereo unspecified)	-39	8	39	.	39*	40*	33*	38	6	51*	65*
O=C(Sc1cccc2cccnc12)c1ccccc1Br	-20	-122	20	.	39*	24*	22*	15	98*	41*	17*
O=C(Nc1ccccc1)C1=C(c2ccccc2)S(=O)(=O)CCS1(=O)=O	6	-1	-6	11	50*	22*	19	1	97*	60*	12*
Cc1ccc(CNC(=O)CCC2CCCN(C(=O)c3ccc4c(c3)OCO4)C2)o1 (stereo unspecified)	.	-2	.	0	0	0	.	.	.	.	.
COc1ccc(/C=N/Nc2ccc([N+](=O)[O-])cc2)cc1O	-34	22	34	.	28*	37*	28*	24	10	43*	47*
CC1=C2C3OC(=O)C(C)C3CCC2(C)C=C(Br)C1=O (stereo unspecified)	.	.	.	.	-16	6	.	.	.	.	.
O=C1Nc2ccc(Br)cc2C12NNc1ccccc1O2 (stereo unspecified)	-90	5	90*	21	36*	33*	26*	21	0	35*	47*
Cc1cc2nc(/C=C/c3nc4cc(C)c(C)cc4[nH]3)[nH]c2cc1C	5	-1	-5	.	25*	40*	30*	32	-2	32*	43*
CC(NC(=O)/C(C#N)=C/c1ccc([N+](=O)[O-])o1)c1ccccc1 (stereo unspecified)	-7	10	7	.	52*	21*	36*	19	99*	51*	34*
CC(=NNc1nc2ccccc2o1)c1cc2ccccc2cn1	-33	.	33	.	43*	60*	67*	66*	74*	90*	91*
CCN(CC)c1ccc(/C=C2/SC(=O)N(C(C)C)C2=O)o1	-6	7	6	7	65*	31*	8	4	61*	27*	15*
Cc1ccc(C2C=C(c3ccccc3)Nc3ncnn32)cc1 (stereo unspecified)	-25	.	25	.	48*	37*	6	5	3	16	18*
Cc1cccc(C(=O)Nc2ccccc2C(=O)NCc2ccco2)c1	.	-39	10	.	14	7	.	.	.	.	.
COc1cc2oc3cc(C#Cc4ccc(N)cc4)ccc3c(=O)c2cc1OC	-71	.	?	.	26*	38*	40*	44	8	54*	58*
C1=C(c2ccc(-c3ccccc3)cc2)Nc2ncnn2C1c1ccco1 (stereo unspecified)	1	.	-1	1	39*	27*	7	1	2	5	3
CCOc1ccc(NC(=O)CN(C)C(=O)c2ccc3nc(CC)c(CC)nc3c2)cc1OCC	-66	.	66	.	7	0	.	.	.	.	.
CC(O)CN(CC(C)O)c1ccc2c(c1)Cc1cc([N+](=O)[O-])ccc1-2 (stereo unspecified)	-89	.	89*	.	60*	53*	44*	45	5	22*	70*
SMILES	SR-BI DiI-HDL act	Lipid droplet	SR-BI DiI inh	TLR4 MyD88 comp	NOD2-RIPK2 inh	TLR9-MyD88 inh	TLR9-MyD88 cf	BLA counter-1	TLR9 CHO cytotox	NOD2 RIPK2 conf	BLA counter-2
Cc1ccc(C(=O)N/C(=C/c2ccc(-c3ccc([N+](=O)[O-])cc3)o2)C(=O)NCCCN(C)C)cc1	.	.	.	.	48*	41*	33*	28	6	57*	55*
COc1ccc(C2C=C(c3ccc(C)cc3)Nc3ncnn32)cc1 (stereo unspecified)	-20	.	20	19	52*	41*	-2	1	-1	11	10
COc1cccc(-c2nc(N3CCCC3)c3ccccc3n2)c1O	-51	16	50	.	-14	11	.	.	.	.	.
CCOc1ccc(CCNC(=O)COC(=O)c2ccncc2)cc1OCC	-4	.	4	.	2	10	.	.	.	.	.
Cc1nnc(N2C(=O)c3cccc4c([N+](=O)[O-])ccc(c34)C2=O)s1	6	6	-6	.	91*	80*	67*	84*	58*	93*	87*
O=[N+]([O-])c1ccc(N2N=C(c3ccco3)CC2c2ccccc2)cc1 (stereo unspecified)	-8	.	8	20	56*	38*	21*	22	1	49*	53*
